# Measurements taken from ChEMBL document CHEMBL1921709, “Synthesis and activity of new macrolones: conjugates between 6(7)-(2'-aminoethyl)-amino-1-cyclopropyl-3-carboxylic acid (2'-hydroxyethyl) amides and 4″-propenoyl-azithromycin” (2011).
# Key:
# Type in all cases: functional
# Streptococcus pneumoniae [1] = experiment: Antibacterial activity against efflux-mediated macrolide-resistant Streptococcus pneumoniae Ci137 by broth microdilution method
# Method in brief: (§1)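 CLSI broth microdilution MIC with automated double dilutions of compound. The medium was supplemented with 5% horse serum in place of lysed blood. Bacteria were pre-grown on appropriate agar plates.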
# Streptococcus pneumoniae [2] = experiment: Antibacterial activity against inducible macrolide-resistant, constitutive lincosamide and streptogramin-resistant Streptococcus pneumoniae 134 GR M by broth microdilution method; method in brief: as §1
# Staphylococcus aureus [3] = experiment: Antibacterial activity against inducible macrolide, lincosamide and streptogramin B-resistant Staphylococcus aureus 90256/97 by broth microdilution method
# Method in brief: (§2)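 Standard CLSI broth microdilution MIC test with automated double dilutions of compound. Bacteria were pre-grown on appropriate agar plates.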
# Moraxella catarrhalis = experiment: Antibacterial activity against Moraxella catarrhalis ATCC 23246 by broth microdilution method
# Method in brief: (§3)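 Broth microdilution following CLSI guidelines, using two-fold serial dilutions of compound. Bacteria were first grown on appropriate agar plates. Read-out is growth inhibition, reported as MIC.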
# Streptococcus pneumoniae [4] = experiment: Antibacterial activity against constitutive macrolide, lincosamide, streptogramin-resistant Streptococcus pneumoniae 58 spain by broth microdilution method; method in brief: as §1
# Streptococcus pyogenes [5] = experiment: Antibacterial activity against efflux-mediated macrolide-resistant Streptococcus pyogenes Finland 2 by broth microdilution method; method in brief: as §1
# Haemophilus influenzae = experiment: Antibacterial activity against Haemophilus influenzae ATCC 49247 by broth microdilution method; method in brief: as §3
# Staphylococcus aureus [6] = experiment: Antibacterial activity against efflux-mediated macrolide-resistant Staphylococcus aureus PK1 by broth microdilution method; method in brief: as §2
# Streptococcus pyogenes [7] = experiment: Antibacterial activity against inducible macrolide-lincosamide-streptogramin B resistant Streptococcus pyogenes Finland 11 by broth microdilution method; method in brief: as §1
# Streptococcus pyogenes [8] = experiment: Antibacterial activity against constitutive macrolide, lincosamide, streptogramin-resistant Streptococcus pyogenes 166 GR-Micro by broth microdilution method; method in brief: as §1
# Staphylococcus aureus [9] = experiment: Antibacterial activity against erythromycin-sensitive Staphylococcus aureus ATCC 13709 by broth microdilution method; method in brief: as §3
# Streptococcus pyogenes [10] = experiment: Antibacterial activity against erythromycin-sensitive Streptococcus pyogenes 3565 by broth microdilution method
# Method in brief: (§4)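 Broth microdilution following CLSI guidelines, except that 5% horse serum replaced lysed blood in the Streptococcus medium. Two-fold serial dilutions of compound were used. Bacteria were first grown on appropriate agar plates. Read-out is growth inhibition, reported as MIC.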
# Streptococcus pneumoniae [11] = experiment: Antibacterial activity against erythromycin-sensitive Streptococcus pneumoniae SP 030 by broth microdilution method; method in brief: as §4
# Staphylococcus aureus [12] = experiment: Antibacterial activity against constitutive macrolide, lincosamide, streptogramin-resistant Staphylococcus aureus PK2 by broth microdilution method; method in brief: as §2
Compound,MIC (Streptococcus pneumoniae [1]) [µg/mL],MIC (Streptococcus pneumoniae [2]) [µg/mL],MIC (Staphylococcus aureus [3]) [µg/mL],MIC (Moraxella catarrhalis) [µg/mL],MIC (Streptococcus pneumoniae [4]) [µg/mL],MIC (Streptococcus pyogenes [5]) [µg/mL],MIC (Haemophilus influenzae) [µg/mL],MIC (Staphylococcus aureus [6]) [µg/mL],MIC (Streptococcus pyogenes [7]) [µg/mL],MIC (Streptococcus pyogenes [8]) [µg/mL],MIC (Staphylococcus aureus [9]) [µg/mL],MIC (Streptococcus pyogenes [10]) [µg/mL],MIC (Streptococcus pneumoniae [11]) [µg/mL],MIC (Staphylococcus aureus [12]) [µg/mL]
NCCNc1cc2c(cc1F)c(=O)c(C(=O)NCCO)cn2C1CC1,> 64,> 64,> 64,> 64,> 64,> 64,> 64,> 64,> 64,> 64,> 64,> 64,> 64,> 64
CC[C@H]1OC(=O)[C@H](C)[C@@H](O[C@H]2C[C@@](C)(OC)[C@@H](OC(=O)CCNCCNc3cc4c(=O)c(C(=O)NCCO)cn(C5CC5)c4cc3Cl)[C@H](C)O2)[C@H](C)[C@@H](O[C@@H]2O[C@H](C)C[C@H](N(C)C)[C@H]2O)[C@](C)(O)C[C@@H](C)CN(C)[C@H](C)[C@@H](O)[C@]1(C)O,2,32,> 64,0.5,16,4,4,> 64,1,32,4,≤ 0.125,≤ 0.125,> 64
CC[C@H]1OC(=O)[C@H](C)[C@@H](O[C@H]2C[C@@](C)(OC)[C@@H](OC(=O)CCNCCNc3cc4c(cc3F)c(=O)c(C(=O)NCCO)cn4C3CC3)[C@H](C)O2)[C@H](C)[C@@H](O[C@@H]2O[C@H](C)C[C@H](N(C)C)[C@H]2O)[C@](C)(O)C[C@@H](C)CN(C)[C@H](C)[C@@H](O)[C@]1(C)O,4,64,> 64,0.5,32,16,4,> 64,4,> 64,4,≤ 0.125,≤ 0.125,> 64
CC[C@H]1OC(=O)[C@H](C)[C@@H](O[C@H]2C[C@@](C)(OC)[C@@H](OC(=O)CCN(C)CCNc3cc4c(=O)c(C(=O)NCCO)cn(C5CC5)c4cc3Cl)[C@H](C)O2)[C@H](C)[C@@H](O[C@@H]2O[C@H](C)C[C@H](N(C)C)[C@H]2O)[C@](C)(O)C[C@@H](C)CN(C)[C@H](C)[C@@H](O)[C@]1(C)O,0.5,4,> 64,1,32,2,4,32,2,> 64,2,≤ 0.125,≤ 0.125,> 64
CC[C@H]1OC(=O)[C@H](C)[C@@H](O[C@H]2C[C@@](C)(OC)[C@@H](OC(=O)CCNCCNc3ccc4c(c3)c(=O)c(C(=O)NCCO)cn4C3CC3)[C@H](C)O2)[C@H](C)[C@@H](O[C@@H]2O[C@H](C)C[C@H](N(C)C)[C@H]2O)[C@](C)(O)C[C@@H](C)CN(C)[C@H](C)[C@@H](O)[C@]1(C)O,4,32,> 64,0.5,> 64,16,8,> 64,4,> 64,4,0.25,≤ 0.125,> 64
CC[C@H]1OC(=O)[C@H](C)[C@@H](O[C@H]2C[C@@](C)(OC)[C@@H](OC(=O)CCN(C)CCNc3ccc4c(c3)c(=O)c(C(=O)NCCO)cn4C3CC3)[C@H](C)O2)[C@H](C)[C@@H](O[C@@H]2O[C@H](C)C[C@H](N(C)C)[C@H]2O)[C@](C)(O)C[C@@H](C)CN(C)[C@H](C)[C@@H](O)[C@]1(C)O,1,4,> 64,1,> 64,4,4,64,4,> 64,2,0.25,≤ 0.125,> 64
CC[C@H]1OC(=O)[C@H](C)[C@@H](O[C@H]2C[C@@](C)(OC)[C@@H](O)[C@H](C)O2)[C@H](C)[C@@H](O[C@@H]2O[C@H](C)C[C@H](N(C)C)[C@H]2O)[C@](C)(O)C[C@@H](C)CN(C)[C@H](C)[C@@H](O)[C@]1(C)O [AZITHROMYCIN],8,> 64,> 64,≤ 0.125,> 64,8,1,> 64,16,> 64,0.5,≤ 0.125,≤ 0.125,> 64
